This is an account of results in ChEMBL document CHEMBL2086353, “Design, synthesis and structure-activity relationship of novel inhibitors against H5N1 hemagglutinin-mediated membrane fusion” (Eur J Med Chem, 2012).

Active and inactive are the calls of the source. No cut-off for these calls is given here.

One experiment relates to Influenza A virus. Kind of experiment: Antiviral activity against Influenza A virus (A/Thailand/Kan353/2004(H5N1)) assessed as inhibition of viral infection. Format: functional, organism-based.
With `O=C(NCCN1CCCCC1)c1cc(F)cc(C(F)(F)F)c1`, the IC50 is 27 µM.

System in another experiment: not listed separately
Description: Inhibition of Influenza A virus (A/Anhui/1/2005(H5N1)) hemagglutininin-mediated membrane fusion assessed as inhibition of H5N1 pesudovirus infection of MDCK cells using A/Anhui/1/2005(H5N1) hemagglutinin plasmid and NA plasmid from N1 subtype strain A/Thailand/Kan353/ 2004 infected in 293T cells by luciferase reporter gene assay. Format: cell-based. An outline of the steps: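 MDCK target cells grown in DMEM with glutamine and 10% FCS. Compound at indicated concentrations preincubated with H5N1 HA/NA-pseudotyped luciferase-reporter particles (1 ng p24/well) for 30 min at 37 °C. Mixture then added to cells for 48 h. Cells PBS-washed and lysed, and luciferase activity read on a luminometer.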
In the case of `O=C(NCCc1cccs1)c1cncc(Cl)c1`, the IC50 is 9.2 µM.

In the case of `CC(NC(=O)c1cc(F)cc(C(F)(F)F)c1)c1ccc2ccccc2c1` (stereo unspecified), the concentration for half-maximal inhibition (IC50) stood at 49 µM.

For the molecule `CN1CCN(CCCNC(=O)c2cc(C(F)(F)F)cc(C(F)(F)F)c2)CC1`, the half-maximal inhibitory concentration (IC50) came to 66.6 µM.

Consider `O=C(NCCN1CCOCC1)c1cc(F)cc(C(F)(F)F)c1`, for which the concentration for half-maximal inhibition (IC50) worked out at 1.22 µM.

As to `O=C(NCCN1CCCC1)c1cc(O)c(O)cc1O`, the half-maximal inhibitory concentration (IC50) was found to be 41.5 µM.

As for `O=C(NCCc1cccs1)c1cccc(C(F)(F)F)c1`, the IC50 turned out to be 4.33 µM.

As for `CN1CCN(CCCNC(=O)c2cc(F)cc(C(F)(F)F)c2)CC1`, the half-maximal inhibitory concentration (IC50) worked out at 84.3 µM.

As to `O=C(NCCN1CCCCC1)c1cncc(Br)c1`, the half-maximal inhibitory concentration (IC50) came to 5.13 µM.

In the case of `O=C(NCCN1CCOCC1)c1cc(C(F)(F)F)cc(C(F)(F)F)c1`, the 50% inhibitory concentration (IC50) was 9.89 µM.

Turning to `O=C(NCc1ccncc1)c1cc(F)cc(C(F)(F)F)c1`, the IC50 amounted to 0.56 µM.

`O=C(NCCN1CCCCC1)c1cncc(Cl)c1`: the IC50 is 6.25 µM.

For the molecule `O=C(NCCN1CCCCC1)c1cc(C(F)(F)F)cc(C(F)(F)F)c1`, the concentration for half-maximal inhibition (IC50) came to 2.51 µM.

In the case of `O=C(NCCc1ccccc1)c1cc(F)cc(C(F)(F)F)c1`, the IC50 came to 0.33 µM.

With `O=C(NCCc1cccs1)c1cc(F)cc(C(F)(F)F)c1`, the IC50 amounted to 0.22 µM.

With `O=C(NCCc1ccccc1)c1cc(C(F)(F)F)cc(C(F)(F)F)c1`, the concentration for half-maximal inhibition (IC50) was determined as 2.47 µM.

`O=S(=O)(NCCN1CCCCC1)c1cccc(C(F)(F)F)c1`: the IC50 stood at 54.9 µM.

With `CC(NC(=O)c1cc(C(F)(F)F)cc(C(F)(F)F)c1)c1ccc2ccccc2c1` (stereo unspecified), the IC50 turned out to be 40.8 µM.

In the case of `O=C(NCCOC(=O)c1cc(F)cc(C(F)(F)F)c1)c1cc(F)cc(C(F)(F)F)c1`, the IC50 turned out to be 60 µM.

For the molecule `O=C(NCCc1ccccc1)c1cccc(C(F)(F)F)c1`, the IC50 stood at 80 µM.

`O=C(OCCN1CCCCC1)c1cc(F)cc(C(F)(F)F)c1`: the IC50 came out at 61.2 µM.

Turning to `O=C(NCCc1cccs1)c1cncc(Br)c1`, the IC50 worked out at 7.61 µM.

`O=C(NCCN1CCCCC1)c1cc(F)cc(C(F)(F)F)c1`: the concentration for half-maximal inhibition (IC50) is 0.37 µM.

For `O=C(NCCN1CCCC1)c1cc(C(F)(F)F)cc(C(F)(F)F)c1`, the half-maximal inhibitory concentration (IC50) came to 1.71 µM.

Take `O=C(NC1CCCCC1)c1cccc(C(F)(F)F)c1`: the half-inhibitory concentration (IC50) is 7.8 µM.

In the case of `O=C(NCCN1CCCC1)c1cc(F)cc(C(F)(F)F)c1`, the concentration for half-maximal inhibition (IC50) turned out to be 0.38 µM.

`O=C(NCc1cccnc1)c1cc(C(F)(F)F)cc(C(F)(F)F)c1`: the IC50 amounted to 2.46 µM.

Regarding `O=C(NCCc1cccs1)c1cc(C(F)(F)F)cc(C(F)(F)F)c1`, the half-maximal inhibitory concentration (IC50) is 2.44 µM.

For the next experiment, the system named is MDCK. Kind of experiment: Inhibition of Vesicular stomatitis virus G hemagglutininin-mediated membrane fusion assessed as inhibition of […] infection of MDCK cells by luciferase reporter gene assay. The experiment is classed as cell-based. An outline of the steps: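 Specificity control: VSV-G-pseudotyped luciferase-reporter particles replace the H5N1 pseudovirus. Compound preincubated with particles (1 ng p24/well) for 30 min at 37 °C, then added to MDCK cells (DMEM, 10% FCS) for 48 h. Lysate luciferase read on a luminometer.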
As for `O=C(NCc1ccncc1)c1cc(F)cc(C(F)(F)F)c1`, the inhibition result is “inactive”.

As to `O=C(NCCc1cccs1)c1cc(F)cc(C(F)(F)F)c1`, the inhibition result is “inactive”.

On to `O=C(NCCN1CCCC1)c1cc(F)cc(C(F)(F)F)c1`, for which the inhibition result is “inactive”.

Usually IC50 stands for the midpoint of a concentration-inhibition curve.
